The values that follow come from ChEMBL document CHEMBL1914368, “Imidazo[1,5-a]quinoxalines as irreversible BTK inhibitors for the treatment of rheumatoid arthritis” (Bioorg Med Chem Lett, 2011).

In general, IC50 refers to the midpoint of a concentration-inhibition curve. As usually defined, the inhibition is the drop in the measured response relative to a control, in per cent. One may read the Cmax as the highest concentration seen after dosing.

Data set [1] addresses Tyrosine-protein kinase BTK (Homo sapiens, UniProt Q06187). Nature of the data set: Inhibition of human full-length BTK expressed in Sf9 cells using FAM-Srctide peptide as substrate preincubated for 60 mins measured after 60 mins by TR-FRET Assay. In a few lines:
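The compound was pre-incubated with the kinase before the enzymatic reaction was started. IC50 values are averages of two or more determinations.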
On the technique in general: In TR-FRET formats the signal depends on donor and acceptor labels being close together.

Data set [2] has as its target Tyrosine-protein kinase Fer (Homo sapiens) (UniProt P16591). As to the kind of experiment: Inhibition of FER relative to control. The following applies: concentration not given here.
In data set [3] the target is Tyrosine-protein kinase JAK3 (Homo sapiens) (UniProt P52333). Nature of the data set: Inhibition of JAK3 relative to control. Conditions: concentration not given here.
Tyrosine-protein kinase JAK3 (Homo sapiens), sequence (P52333 whole entry): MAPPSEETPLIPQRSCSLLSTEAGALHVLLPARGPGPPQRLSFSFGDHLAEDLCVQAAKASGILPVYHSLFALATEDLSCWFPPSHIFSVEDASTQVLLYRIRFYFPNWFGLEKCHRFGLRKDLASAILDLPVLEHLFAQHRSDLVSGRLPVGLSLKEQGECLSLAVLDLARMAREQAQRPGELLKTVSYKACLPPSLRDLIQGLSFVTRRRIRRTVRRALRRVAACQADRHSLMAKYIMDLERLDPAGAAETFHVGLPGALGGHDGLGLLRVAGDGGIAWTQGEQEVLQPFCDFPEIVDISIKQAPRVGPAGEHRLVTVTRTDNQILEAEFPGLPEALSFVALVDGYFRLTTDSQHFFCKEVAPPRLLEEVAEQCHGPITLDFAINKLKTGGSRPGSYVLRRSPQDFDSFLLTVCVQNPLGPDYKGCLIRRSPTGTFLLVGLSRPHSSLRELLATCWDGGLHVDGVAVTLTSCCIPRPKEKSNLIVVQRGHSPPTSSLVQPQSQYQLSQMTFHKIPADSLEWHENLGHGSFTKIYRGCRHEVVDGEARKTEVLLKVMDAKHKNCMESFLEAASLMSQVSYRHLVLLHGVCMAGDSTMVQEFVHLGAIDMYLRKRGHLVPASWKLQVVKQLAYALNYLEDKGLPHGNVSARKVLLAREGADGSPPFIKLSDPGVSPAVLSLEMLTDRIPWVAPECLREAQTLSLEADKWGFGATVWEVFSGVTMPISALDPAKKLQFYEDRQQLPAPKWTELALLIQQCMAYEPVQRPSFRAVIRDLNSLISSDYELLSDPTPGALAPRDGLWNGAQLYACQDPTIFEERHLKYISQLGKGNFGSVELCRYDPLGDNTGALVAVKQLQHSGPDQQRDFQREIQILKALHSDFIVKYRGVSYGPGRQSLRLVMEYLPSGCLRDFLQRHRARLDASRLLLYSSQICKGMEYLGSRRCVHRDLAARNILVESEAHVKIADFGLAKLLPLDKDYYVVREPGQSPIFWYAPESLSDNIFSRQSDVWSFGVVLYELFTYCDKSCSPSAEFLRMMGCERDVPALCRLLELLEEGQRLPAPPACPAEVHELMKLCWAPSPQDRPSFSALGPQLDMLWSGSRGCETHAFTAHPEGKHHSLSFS
The target in data set [4] is Cytoplasmic tyrosine-protein kinase BMX (Homo sapiens) (UniProt P51813). As to the kind of experiment: Inhibition of BMX relative to control. The following applies: concentration not given here.
The target of data set [5] is Platelet-derived growth factor receptor beta (Homo sapiens) (UniProt P09619). As to the kind of experiment: Inhibition of PDGFRbeta relative to control. The following applies: concentration not given here.
Platelet-derived growth factor receptor beta (Homo sapiens), sequence (P09619 whole entry): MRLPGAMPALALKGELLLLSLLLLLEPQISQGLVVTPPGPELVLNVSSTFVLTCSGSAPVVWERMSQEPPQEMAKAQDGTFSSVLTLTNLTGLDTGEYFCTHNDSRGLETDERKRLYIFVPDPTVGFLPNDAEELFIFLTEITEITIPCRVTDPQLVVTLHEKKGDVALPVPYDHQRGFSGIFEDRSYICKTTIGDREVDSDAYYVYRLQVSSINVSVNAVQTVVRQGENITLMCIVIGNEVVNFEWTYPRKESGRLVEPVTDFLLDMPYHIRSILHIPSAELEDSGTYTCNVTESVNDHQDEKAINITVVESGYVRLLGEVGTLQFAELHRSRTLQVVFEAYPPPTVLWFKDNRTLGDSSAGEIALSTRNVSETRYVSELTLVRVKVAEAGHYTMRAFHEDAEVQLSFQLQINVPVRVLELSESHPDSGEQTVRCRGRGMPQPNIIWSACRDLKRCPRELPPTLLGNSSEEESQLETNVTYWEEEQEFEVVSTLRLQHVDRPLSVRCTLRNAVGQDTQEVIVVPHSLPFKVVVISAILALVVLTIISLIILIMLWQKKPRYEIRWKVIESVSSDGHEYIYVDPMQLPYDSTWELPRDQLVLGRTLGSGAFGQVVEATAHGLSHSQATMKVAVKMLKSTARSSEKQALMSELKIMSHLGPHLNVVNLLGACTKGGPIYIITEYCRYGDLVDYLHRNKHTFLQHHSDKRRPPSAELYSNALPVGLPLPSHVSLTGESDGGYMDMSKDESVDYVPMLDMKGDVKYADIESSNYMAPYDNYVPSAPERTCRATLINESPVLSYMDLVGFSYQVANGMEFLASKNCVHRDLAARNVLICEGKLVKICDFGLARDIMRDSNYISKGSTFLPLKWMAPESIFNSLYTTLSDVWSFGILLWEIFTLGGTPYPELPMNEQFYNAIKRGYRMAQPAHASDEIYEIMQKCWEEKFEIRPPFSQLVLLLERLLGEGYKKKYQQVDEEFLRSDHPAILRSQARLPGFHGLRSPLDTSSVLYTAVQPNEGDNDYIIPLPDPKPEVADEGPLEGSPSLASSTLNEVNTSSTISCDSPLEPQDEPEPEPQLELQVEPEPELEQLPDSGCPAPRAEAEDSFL
Data set [6] deals with Tyrosine-protein kinase CSK (Homo sapiens) (UniProt P41240). Nature of the data set: Inhibition of CSK relative to control. Conditions: concentration not given here.
A short description of data set [7]: Volume of distribution at steady state in mouse at 2 mg/kg, iv. Conditions: in vivo, read-out: Vdss. It is filed as ADME, organism-based. Set-up: dose 2 mg/kg, route intravenous. In a few lines: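 Mouse pharmacokinetics from single dosing at 2 mg/kg iv and 10 mg/kg po. The study derived AUC, T1/2, clearance, Vss, Tmax, Cmax and oral bioavailability (%F) from the paired iv and po arms.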

Data set [8] has as its target Serine/threonine-protein kinase TBK1 (Homo sapiens) (UniProt Q9UHD2). Nature of the data set: Inhibition of TBK1 relative to control. Conditions: concentration not given here.
Data set [9] can be described thus: Inhibition of anti-IgM-stimulated human B cell proliferation assessed as [3H]thymidine incorporation preincubated for 30 mins measured after 3 days. It is filed as functional, cell-based. Conditions: Homo sapiens, B-cell; read-out: IC50. A general note: Incorporation of labelled thymidine or its analogues reports DNA synthesis.
Data set [10] addresses Tyrosine-protein kinase ITK/TSK (Homo sapiens) (UniProt Q08881). As to the kind of experiment: Inhibition of ITK relative to control. Conditions: concentration not given here.
For data set [11], the target named is Hepatocyte growth factor receptor (Homo sapiens) (UniProt P08581). Nature of the data set: Inhibition of MET relative to control. Conditions: concentration not given here.
Hepatocyte growth factor receptor (Homo sapiens), sequence (P08581 whole entry): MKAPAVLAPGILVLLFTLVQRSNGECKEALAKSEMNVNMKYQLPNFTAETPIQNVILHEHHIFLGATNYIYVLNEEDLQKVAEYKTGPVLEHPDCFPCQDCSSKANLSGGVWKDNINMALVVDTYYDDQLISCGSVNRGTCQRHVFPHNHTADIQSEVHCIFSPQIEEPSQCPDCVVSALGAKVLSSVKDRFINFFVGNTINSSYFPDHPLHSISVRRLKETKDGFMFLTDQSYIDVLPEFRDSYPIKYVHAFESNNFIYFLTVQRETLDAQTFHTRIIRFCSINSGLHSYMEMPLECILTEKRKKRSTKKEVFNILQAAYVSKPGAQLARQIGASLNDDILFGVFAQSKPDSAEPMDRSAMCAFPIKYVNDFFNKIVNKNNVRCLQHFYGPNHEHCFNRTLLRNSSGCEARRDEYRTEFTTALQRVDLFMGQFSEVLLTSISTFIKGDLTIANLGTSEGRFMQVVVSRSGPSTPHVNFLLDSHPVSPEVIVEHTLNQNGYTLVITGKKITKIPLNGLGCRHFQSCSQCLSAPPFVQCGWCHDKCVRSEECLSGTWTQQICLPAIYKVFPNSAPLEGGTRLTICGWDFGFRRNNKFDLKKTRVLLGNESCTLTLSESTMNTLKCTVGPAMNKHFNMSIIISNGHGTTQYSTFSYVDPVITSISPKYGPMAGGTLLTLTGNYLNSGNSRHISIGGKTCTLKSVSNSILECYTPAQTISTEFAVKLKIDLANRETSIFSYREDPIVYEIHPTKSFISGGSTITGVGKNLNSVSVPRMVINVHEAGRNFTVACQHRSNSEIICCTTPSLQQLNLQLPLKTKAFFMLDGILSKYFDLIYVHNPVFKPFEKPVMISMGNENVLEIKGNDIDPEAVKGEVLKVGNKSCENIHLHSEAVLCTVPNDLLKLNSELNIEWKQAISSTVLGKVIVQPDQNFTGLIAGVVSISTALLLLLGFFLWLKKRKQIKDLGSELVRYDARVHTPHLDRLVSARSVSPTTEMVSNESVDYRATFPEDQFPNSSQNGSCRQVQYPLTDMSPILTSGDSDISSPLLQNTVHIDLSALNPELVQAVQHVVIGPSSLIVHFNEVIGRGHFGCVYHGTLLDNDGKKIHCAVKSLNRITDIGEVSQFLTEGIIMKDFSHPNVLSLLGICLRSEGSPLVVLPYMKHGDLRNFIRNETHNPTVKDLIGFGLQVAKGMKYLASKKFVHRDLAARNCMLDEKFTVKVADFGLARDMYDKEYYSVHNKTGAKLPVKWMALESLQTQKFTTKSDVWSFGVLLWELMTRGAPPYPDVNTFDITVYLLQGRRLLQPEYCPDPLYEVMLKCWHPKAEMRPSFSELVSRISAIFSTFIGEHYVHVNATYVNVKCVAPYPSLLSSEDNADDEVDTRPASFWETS
Data set [12] concerns Mus musculus. As to the kind of experiment: Antiarthritic activity in C57BL/6 mouse assessed as inhibition of T-independent type 2 antigen-induced IgG3 antibody titer production administered qd for 7 days by ELISA. The following applies: C57BL6. It is filed as functional, organism-based. In a few lines:
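Female C57BL/6 mice, 8–10 weeks old, immunized ip with NP(109)-Ficoll (TI-2 antigen). Compound or vehicle given po daily for 7 days, starting 1 day before immunization. Serum was collected 6 days after immunization, and NP-specific IgM and IgG3 titers were measured by ELISA.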
On the technique in general: In an ELISA, binding on a coated surface is turned into a signal by an enzyme label.

Data set [13] is described as follows: Cmax in mouse at 10 mg/kg, po. Set-up: dose 10 mg/kg, route oral. Conditions: in vivo. It is filed as ADME, organism-based.
Data set [14] deals with Tyrosine-protein kinase Tec (Homo sapiens) (UniProt P42680). As to the kind of experiment: Inhibition of TEC relative to control. The following applies: concentration not given here.

Tyrosine-protein kinase ITK/TSK (Homo sapiens), sequence (Q08881 whole entry): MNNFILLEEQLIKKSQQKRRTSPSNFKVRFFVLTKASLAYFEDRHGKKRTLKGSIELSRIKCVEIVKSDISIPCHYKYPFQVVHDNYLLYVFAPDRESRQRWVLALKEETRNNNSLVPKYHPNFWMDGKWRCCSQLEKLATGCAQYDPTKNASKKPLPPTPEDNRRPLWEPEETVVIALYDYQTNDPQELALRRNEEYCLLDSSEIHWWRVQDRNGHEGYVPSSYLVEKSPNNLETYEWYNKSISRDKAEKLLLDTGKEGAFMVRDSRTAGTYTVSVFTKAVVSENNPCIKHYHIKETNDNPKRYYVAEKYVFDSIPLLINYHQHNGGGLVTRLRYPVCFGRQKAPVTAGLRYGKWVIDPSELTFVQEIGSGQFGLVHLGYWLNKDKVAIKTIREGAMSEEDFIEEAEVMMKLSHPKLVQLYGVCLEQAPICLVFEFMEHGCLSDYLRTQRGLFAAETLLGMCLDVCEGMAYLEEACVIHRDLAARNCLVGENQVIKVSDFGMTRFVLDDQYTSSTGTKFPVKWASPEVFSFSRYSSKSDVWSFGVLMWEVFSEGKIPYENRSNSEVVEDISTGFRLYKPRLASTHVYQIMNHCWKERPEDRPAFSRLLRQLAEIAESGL
Tyrosine-protein kinase BTK, sequence (Q06187 whole entry): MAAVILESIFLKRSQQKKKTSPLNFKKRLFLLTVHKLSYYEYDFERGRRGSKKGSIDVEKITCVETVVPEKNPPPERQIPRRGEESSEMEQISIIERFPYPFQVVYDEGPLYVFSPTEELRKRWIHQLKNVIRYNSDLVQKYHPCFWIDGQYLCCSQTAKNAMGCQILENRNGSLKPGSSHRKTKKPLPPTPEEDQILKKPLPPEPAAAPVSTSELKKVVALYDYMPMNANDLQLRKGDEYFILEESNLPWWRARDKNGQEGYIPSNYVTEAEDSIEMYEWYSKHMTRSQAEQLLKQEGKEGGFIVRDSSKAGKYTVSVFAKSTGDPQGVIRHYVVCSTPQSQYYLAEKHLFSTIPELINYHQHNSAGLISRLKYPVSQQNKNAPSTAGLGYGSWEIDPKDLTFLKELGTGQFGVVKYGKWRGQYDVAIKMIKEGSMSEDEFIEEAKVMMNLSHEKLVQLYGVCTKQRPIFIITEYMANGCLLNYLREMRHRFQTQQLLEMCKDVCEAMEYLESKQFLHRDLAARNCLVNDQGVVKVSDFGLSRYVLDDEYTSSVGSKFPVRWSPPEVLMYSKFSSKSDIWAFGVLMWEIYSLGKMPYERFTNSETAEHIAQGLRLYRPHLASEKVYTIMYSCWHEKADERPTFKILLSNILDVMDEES

`Cc1ccccc1Nc1nc2cc(F)c(N(C)C(=O)/C=C/CN(C)C)cc2n2cncc12`: the results for the half-maximal inhibitory concentration (IC50) in data set [1] and in data set [9] were 0.7 nM and 3.41 nM, respectively. For the same molecule, the inhibition in data set [2] is 7%; in data set [3], -4%; in data set [4] it was 100%; in data set [5], 2%; in data set [6] it was 15%; in data set [8], -5%. Further, the inhibition in data set [10] is 5%; in [11], -1%; in data set [12], “Dose-dependent effect”; in [14], 42%. For the same molecule, the Vd in data set [7] came out at 6.2 L/kg. The molecule further yielded a Cmax in data set [13] of 220 ng/mL.
